Data taken from PMC9051311 (RSC Advances, 2020).
No end group written: not given here.

Tests used:
[1] = molecular target: T1, ACE (E.C. 3.4.15.1) from the lungs of rabbits (Oryctolagus cuniculus, UniProt P12822); experiment: ACE inhibitory; type: biochemical, rabbit
T1 sequence (P12822 34-1310): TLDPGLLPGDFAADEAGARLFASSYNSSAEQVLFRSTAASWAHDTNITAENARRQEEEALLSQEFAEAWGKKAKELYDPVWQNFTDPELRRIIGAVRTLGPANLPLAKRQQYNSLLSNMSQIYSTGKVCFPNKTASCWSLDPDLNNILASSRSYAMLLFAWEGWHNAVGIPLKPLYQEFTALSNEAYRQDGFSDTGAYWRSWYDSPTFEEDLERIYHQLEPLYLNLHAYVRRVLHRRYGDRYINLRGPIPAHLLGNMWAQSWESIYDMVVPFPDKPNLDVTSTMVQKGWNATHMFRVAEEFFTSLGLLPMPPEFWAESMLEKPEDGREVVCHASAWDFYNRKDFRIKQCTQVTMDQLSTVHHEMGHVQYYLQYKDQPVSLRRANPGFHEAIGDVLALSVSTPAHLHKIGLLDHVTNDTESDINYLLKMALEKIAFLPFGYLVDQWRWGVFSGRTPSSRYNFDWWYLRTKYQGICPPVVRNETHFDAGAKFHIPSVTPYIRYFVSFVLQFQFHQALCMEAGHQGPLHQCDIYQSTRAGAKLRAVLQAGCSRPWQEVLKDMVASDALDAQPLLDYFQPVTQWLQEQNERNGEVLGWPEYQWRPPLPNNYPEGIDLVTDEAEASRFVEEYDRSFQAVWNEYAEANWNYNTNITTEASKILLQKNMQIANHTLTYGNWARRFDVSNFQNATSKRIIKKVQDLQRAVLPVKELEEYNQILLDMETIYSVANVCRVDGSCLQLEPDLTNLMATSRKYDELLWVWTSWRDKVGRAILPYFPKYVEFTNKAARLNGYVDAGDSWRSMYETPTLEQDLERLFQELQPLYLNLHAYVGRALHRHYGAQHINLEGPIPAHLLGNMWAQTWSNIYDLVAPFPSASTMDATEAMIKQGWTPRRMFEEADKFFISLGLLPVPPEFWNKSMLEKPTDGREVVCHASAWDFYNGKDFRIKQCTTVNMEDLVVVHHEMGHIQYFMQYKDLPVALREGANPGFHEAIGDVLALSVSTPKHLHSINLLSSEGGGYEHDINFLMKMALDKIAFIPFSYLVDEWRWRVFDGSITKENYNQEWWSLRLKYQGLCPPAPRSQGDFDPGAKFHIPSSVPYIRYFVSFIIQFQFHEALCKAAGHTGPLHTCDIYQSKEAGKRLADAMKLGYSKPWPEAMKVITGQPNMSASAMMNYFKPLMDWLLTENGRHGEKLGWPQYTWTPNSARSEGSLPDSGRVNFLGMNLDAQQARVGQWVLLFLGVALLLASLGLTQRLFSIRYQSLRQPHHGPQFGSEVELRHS
Outline: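 Rabbit-lung ACE (solution at 25 mU mL−1) pre-incubated with sample for 10 min at 37 °C, then 30 min at 37 °C with HHL (10 mM solution in PBS). Stopped with 1 M HCl. Hippuric acid extracted into ethyl acetate, dried under vacuum, redissolved in water and read at A250 against a hippuric acid standard curve. Captopril positive control. % inhibition corrected for blanks; IC50 by non-linear regression; triplicate.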

[2] = Observed solubility of the peptide in water; type: physicochemical

IC50 [1] [µM] | solubility [2] [µg/mL] | Sequence
2.15 ± 0.016 |  | ETSGMKPTEL [ETSGMKPTEL, Glu–Thr–Ser–Gly–Met–Lys–Pro–Thr–Glu–Leu]
3.88 ± 0.004 | ≥ 5000 | ISSMGILVCL [ISSMGILVCL, Ile–Ser–Ser–Met–Gly–Ile–Leu–Val–Cys–Leu]
